Assay results collected from several papers.
Each line is one published result; the experiments were not run side by side.
Target: Serine/threonine-protein kinase WNK3 (WNK3, Homo sapiens, UniProt Q9BYP7)

The remaining binding of `Cc1cnn2ncc(-c3ccnc(N(C)C)n3)c2c1` is reported as 85% (binding; 1 µM).
`Nc1ncc2c(n1)-c1c([nH]c3ccc(C#CC4CC4)cc13)CCCC2` has a remaining binding of 89% (binding; competition with immobilised ligand; 1 µM).
`C[C@H]1CCN(c2nccc(-c3cnn4ncccc34)n2)C1` gave a remaining binding of 98% (binding; 1 µM).
With `COc1ccc2c(c1)O[C@@H](c1ccc(OC)c(OC)c1)C[C@H]2NC(=O)C1(c2ccc3c(c2)OC(F)(F)O3)CC1` the remaining binding was 100% (cell-free assay; competition with immobilised ligand; 1 µM).
For `c1cncc(-c2cccc(Nc3nccc(NC4CCCCC4)n3)c2)c1`, the remaining binding was 94% (binding; competition with immobilised ligand; 10 µM).
For `c1cnn2ncc(-c3ccnc(N4CCC45COC5)n3)c2c1`, the remaining binding was 68% (binding; 1 µM).
The remaining binding of `Cn1cc(Cl)c2c(Oc3c(F)cc(Nc4cc(Cl)nc(N)n4)cc3F)ccnc21` is reported as 95% (cell-free assay; competition with immobilised ligand; 0.1 µM).
With `O=C(c1ccc(Nc2ncc(Cl)c(-c3ccc(Cl)s3)n2)cc1)N1CCC(N2CCCC2)CC1` the remaining binding was 73% (binding; competition with immobilised ligand; 1 µM).
The remaining binding of `Cc1cc(-n2nc(Cc3cc(F)cc(C(F)(F)F)c3)nc2C)ccc1C(N)=O` is reported as 100% (cell-free assay; competition with immobilised ligand; 1 µM).
For `N[C@@H]1CCN(c2nccc(-c3cnn4ncccc34)n2)C1`, the remaining binding was 98% (binding; 1 µM).
With `CNCc1ccccc1-c1csc([C@H](C)Nc2nc(C)nc3cc(OC)c(OC)cc23)c1` the remaining binding was 98% (cell-free assay; competition with immobilised ligand; 1 µM).
`CC1CCCN1c1nccc(-c2cnn3ncccc23)n1` (stereo not shown) has a remaining binding of 100% (binding; 1 µM).
For `FC(F)(F)Oc1cccc(-c2cnc3ccc(-c4ccncc4)nn23)c1`, the remaining binding was 77% (binding; competition with immobilised ligand; 5 µM).
With `CCN1CCN(Cc2ccc(C(=O)Nc3ccc(C)c(Oc4ccc5c(c4)CC(=O)N5)c3)cc2C(F)(F)F)CC1` the remaining binding was 100% (binding; competition with immobilised ligand; 1 µM).
`O=S(=O)(NC1CCC(c2cc(F)ccc2F)(S(=O)(=O)c2ccc(Cl)cc2)CC1)C(F)(F)F` (stereo not shown) gave a remaining binding of 100% (cell-free assay; competition with immobilised ligand; 1 µM).
For `O=C(NCC1CCOCC1)c1n[nH]cc1NC(=O)c1c(F)cccc1F`, the remaining binding was 95% (binding; competition with immobilised ligand; 1 µM).
For `Cc1c[nH]c2nccc(Oc3c(F)cc(Nc4cc(Cl)nc(N)n4)cc3F)c12`, the remaining binding was 90% (cell-free assay; competition with immobilised ligand; 0.1 µM).
For `CN(c1nccc(-c2cnn3ncccc23)n1)C1CC1`, the remaining binding was 100% (binding; 1 µM).
With `O=C(c1ccc(Nc2nccc(-c3cc4ccccc4s3)n2)cc1)N1CCC(N2CCCC2)CC1` the remaining binding was 100% (binding; competition with immobilised ligand; 1 µM).
For `Cn1nc(C(F)(F)F)cc1-c1cnc(N2CCc3cc(S(=O)(=O)Nc4c(F)cc(Cl)cc4F)cc(N4CCCC4=O)c32)nc1`, the remaining binding was 97% (cell-free assay; competition with immobilised ligand; 1 µM).
`CNC(=O)[C@@H]1CC[C@@H](n2c(-c3ccc4cnccc4c3)nc3ccc(C(=O)NCc4cccc(C(N)=O)c4)cc32)C1` has a remaining binding of 100% (binding; competition with immobilised ligand; 1 µM).
With `Cc1cnc(Nc2ccc(C(=O)N3CCC(N4CCCC4)CC3)cc2)nc1-c1cc2ccccc2s1` the remaining binding was 100% (binding; competition with immobilised ligand; 1 µM).
